According to ChEMBL document CHEMBL1134609, “Dinuclear alkyldiamine platinum antitumor compounds: a structure-activity relationship study” (J Med Chem, 2001):

Key:
L1210/2 = experiment: Cytotoxicity in cisplatin-resistant L1210/2 cell lines; format: functional, cell-based, Mus musculus
How it was run: (§1)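 Murine leukemia L1210/0 (wild-type) or L1210/2 (cisplatin-resistant) cells in McCoy's 5a + 10% FCS with penicillin/streptomycin; 5 × 10⁴ cells/mL pre-cultured 24 h at 37 °C, 5% CO2. Then treated with at least three platinum concentrations (fresh water stocks diluted in medium). Cells counted in a counting chamber after 72 h. IC50 = concentration reducing growth to 50% of control; each concentration tested in ≥2 independent experiments.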

L1210 = experiment: Cytotoxicity against L1210/0 cell line of murine leukemia; format: functional, cell-based, Mus musculus; how it was run: as §1
[1] = Resistance factor was determined using the ratio of cytotoxicity of both the cell lines; format: functional

For CISPLATIN [listing 1 of 2 here], the IC50 (L1210/2) was 4.6 µM and the IC50 (L1210) was 1.5 µM.

Work on TRANSPLATIN [listing 1 of 2 here] yielded an IC50 (L1210/2) of 22 µM and an IC50 (L1210) of 15.7 µM.

Sequence CISPLATIN [listing 2 of 2 here] has an RF [1] of 3.1.

In the case of TRANSPLATIN [listing 2 of 2 here], the RF [1] is reported as 1.4.
